According to ChEMBL document CHEMBL1765020, “Synthesis and structure-affinity relationships of novel dibenzylideneacetone derivatives as probes for β-amyloid plaques” (J Med Chem, 2011):

How the values were obtained:
Brain [1] = test: Ratio of drug uptake in ddY mouse brain at 1 uCi/100 uL, iv after 2 mins to drug uptake in ddY mouse brain at 1 uCi/100 uL, iv after 60 mins; assay type: ADME, organism-based; conditions: in vivo
Procedure, shortened: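 Normal female ddY mice (5 weeks) received the radiotracer iv, and brain uptake (% ID/g, n = 4) was measured by gamma counting at 2 and 60 min. The index is brain uptake at 2 min divided by brain uptake at 60 min.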

Brain [2] = test: Biodistribution in ddY mouse brain at 1 uCi/100 uL, iv after 2 mins by gamma counting; assay type: ADME, organism-based; conditions: in vivo
Procedure, shortened: (§1)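 Normal female ddY mice (5 weeks, about 20 g; n = 4 per group) received radiotracer iv. Organs were removed and weighed at 2–120 min and counted in a γ-counter. Percent dose per gram of wet tissue was calculated against diluted aliquots of the injected material and reported as mean ± SD.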

Brain [3] = test: Biodistribution in ddY mouse brain at 1 uCi/100 uL, iv after 15 mins by gamma counting; assay type: ADME, organism-based; conditions: in vivo, 0.25 h; procedure, shortened: as §1
Intestine [4] = test: Biodistribution in ddY mouse intestine at 1 uCi/100 uL, iv after 15 mins by gamma counting; assay type: ADME, organism-based; conditions: in vivo, 0.25 h; procedure, shortened: as §1
Brain [5] = test: Biodistribution in ddY mouse brain at 1 uCi/100 uL, iv after 120 mins by gamma counting; assay type: ADME, organism-based; conditions: in vivo, 2 h; procedure, shortened: as §1
Blood [6] = test: Biodistribution in ddY mouse blood at 1 uCi/100 uL, iv after 120 mins by gamma counting; assay type: ADME, organism-based; conditions: in vivo, 2 h; procedure, shortened: as §1
Thyroid gland [7] = test: Biodistribution in ddY mouse thyroid at 1 uCi/100 uL, iv after 15 mins by gamma counting; assay type: ADME, organism-based; conditions: in vivo, 0.25 h
Kidney [8] = test: Biodistribution in ddY mouse kidney at 1 uCi/100 uL, iv after 2 mins by gamma counting; assay type: ADME, organism-based; conditions: in vivo; procedure, shortened: as §1
[9] = Partition coefficient, log D of the compound; assay type: physicochemical; conditions: octanol/water
Procedure, shortened: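 Radiotracer partitioned between n-octanol and PBS: vortexed 3 min at room temperature, centrifuged 5 min at 3000 rpm. Weighed samples of the octanol (100 μL) and buffer (500 μL) layers were counted. log D is the log of the ratio of counts per gram, octanol versus PBS.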

Stomach [10] = test: Biodistribution in ddY mouse stomach at 1 uCi/100 uL, iv after 15 mins by gamma counting; assay type: ADME, organism-based; conditions: in vivo, 0.25 h
Heart [11] = test: Biodistribution in ddY mouse heart at 1 uCi/100 uL, iv after 30 mins by gamma counting; assay type: ADME, organism-based; conditions: in vivo, 0.5 h; procedure, shortened: as §1
Brain [12] = test: Biodistribution in ddY mouse brain at 1 uCi/100 uL, iv after 60 mins by gamma counting; assay type: ADME, organism-based; conditions: in vivo, 1 h; procedure, shortened: as §1
Brain [13] = test: Biodistribution in ddY mouse brain at 1 uCi/100 uL, iv after 30 mins by gamma counting; assay type: ADME, organism-based; conditions: in vivo, 0.5 h; procedure, shortened: as §1
Heart [14] = test: Biodistribution in ddY mouse heart at 1 uCi/100 uL, iv after 2 mins by gamma counting; assay type: ADME, organism-based; conditions: in vivo; procedure, shortened: as §1
Heart [15] = test: Biodistribution in ddY mouse heart at 1 uCi/100 uL, iv after 15 mins by gamma counting; assay type: ADME, organism-based; conditions: in vivo, 0.25 h; procedure, shortened: as §1
Kidney [16] = test: Biodistribution in ddY mouse kidney at 1 uCi/100 uL, iv after 60 mins by gamma counting; assay type: ADME, organism-based; conditions: in vivo, 1 h
Intestine [17] = test: Biodistribution in ddY mouse intestine at 1 uCi/100 uL, iv after 120 mins by gamma counting; assay type: ADME, organism-based; conditions: in vivo, 2 h; procedure, shortened: as §1
Kidney [18] = test: Biodistribution in ddY mouse kidney at 1 uCi/100 uL, iv after 15 mins by gamma counting; assay type: ADME, organism-based; conditions: in vivo, 0.25 h; procedure, shortened: as §1
Intestine [19] = test: Biodistribution in ddY mouse intestine at 1 uCi/100 uL, iv after 2 mins by gamma counting; assay type: ADME, organism-based; conditions: in vivo; procedure, shortened: as §1
Heart [20] = test: Biodistribution in ddY mouse heart at 1 uCi/100 uL, iv after 60 mins by gamma counting; assay type: ADME, organism-based; conditions: in vivo, 1 h; procedure, shortened: as §1
Liver [21] = test: Biodistribution in ddY mouse liver at 1 uCi/100 uL, iv after 120 mins by gamma counting; assay type: ADME, organism-based; conditions: in vivo, 2 h
Liver [22] = test: Biodistribution in ddY mouse liver at 1 uCi/100 uL, iv after 30 mins by gamma counting; assay type: ADME, organism-based; conditions: in vivo, 0.5 h
Thyroid gland [23] = test: Biodistribution in ddY mouse thyroid at 1 uCi/100 uL, iv after 120 mins by gamma counting; assay type: ADME, organism-based; conditions: in vivo, 2 h
Heart [24] = test: Biodistribution in ddY mouse heart at 1 uCi/100 uL, iv after 120 mins by gamma counting; assay type: ADME, organism-based; conditions: in vivo, 2 h; procedure, shortened: as §1
Liver [25] = test: Biodistribution in ddY mouse liver at 1 uCi/100 uL, iv after 15 mins by gamma counting; assay type: ADME, organism-based; conditions: in vivo, 0.25 h
Spleen [26] = test: Biodistribution in ddY mouse spleen at 1 uCi/100 uL, iv after 60 mins by gamma counting; assay type: ADME, organism-based; conditions: in vivo, 1 h
Blood [27] = test: Biodistribution in ddY mouse blood at 1 uCi/100 uL, iv after 15 mins by gamma counting; assay type: ADME, organism-based; conditions: in vivo, 0.25 h; procedure, shortened: as §1
Spleen [28] = test: Biodistribution in ddY mouse spleen at 1 uCi/100 uL, iv after 15 mins by gamma counting; assay type: ADME, organism-based; conditions: in vivo, 0.25 h
Spleen [29] = test: Biodistribution in ddY mouse spleen at 1 uCi/100 uL, iv after 2 mins by gamma counting; assay type: ADME, organism-based; conditions: in vivo
Thyroid gland [30] = test: Biodistribution in ddY mouse thyroid at 1 uCi/100 uL, iv after 60 mins by gamma counting; assay type: ADME, organism-based; conditions: in vivo, 1 h
Lung [31] = test: Biodistribution in ddY mouse lung at 1 uCi/100 uL, iv after 2 mins by gamma counting; assay type: ADME, organism-based; conditions: in vivo
Stomach [32] = test: Biodistribution in ddY mouse stomach at 1 uCi/100 uL, iv after 2 mins by gamma counting; assay type: ADME, organism-based; conditions: in vivo
Stomach [33] = test: Biodistribution in ddY mouse stomach at 1 uCi/100 uL, iv after 30 mins by gamma counting; assay type: ADME, organism-based; conditions: in vivo, 0.5 h
Lung [34] = test: Biodistribution in ddY mouse lung at 1 uCi/100 uL, iv after 30 mins by gamma counting; assay type: ADME, organism-based; conditions: in vivo, 0.5 h
Blood [35] = test: Biodistribution in ddY mouse blood at 1 uCi/100 uL, iv after 30 mins by gamma counting; assay type: ADME, organism-based; conditions: in vivo, 0.5 h; procedure, shortened: as §1
Intestine [36] = test: Biodistribution in ddY mouse intestine at 1 uCi/100 uL, iv after 30 mins by gamma counting; assay type: ADME, organism-based; conditions: in vivo, 0.5 h; procedure, shortened: as §1
Liver [37] = test: Biodistribution in ddY mouse liver at 1 uCi/100 uL, iv after 60 mins by gamma counting; assay type: ADME, organism-based; conditions: in vivo, 1 h
Liver [38] = test: Biodistribution in ddY mouse liver at 1 uCi/100 uL, iv after 2 mins by gamma counting; assay type: ADME, organism-based; conditions: in vivo
Stomach [39] = test: Biodistribution in ddY mouse stomach at 1 uCi/100 uL, iv after 120 mins by gamma counting; assay type: ADME, organism-based; conditions: in vivo, 2 h
Thyroid gland [40] = test: Biodistribution in ddY mouse thyroid at 1 uCi/100 uL, iv after 30 mins by gamma counting; assay type: ADME, organism-based; conditions: in vivo, 0.5 h
Lung [41] = test: Biodistribution in ddY mouse lung at 1 uCi/100 uL, iv after 120 mins by gamma counting; assay type: ADME, organism-based; conditions: in vivo, 2 h
Spleen [42] = test: Biodistribution in ddY mouse spleen at 1 uCi/100 uL, iv after 30 mins by gamma counting; assay type: ADME, organism-based; conditions: in vivo, 0.5 h
Blood [43] = test: Biodistribution in ddY mouse blood at 1 uCi/100 uL, iv after 60 mins by gamma counting; assay type: ADME, organism-based; conditions: in vivo, 1 h; procedure, shortened: as §1
Stomach [44] = test: Biodistribution in ddY mouse stomach at 1 uCi/100 uL, iv after 60 mins by gamma counting; assay type: ADME, organism-based; conditions: in vivo, 1 h
Thyroid gland [45] = test: Biodistribution in ddY mouse thyroid at 1 uCi/100 uL, iv after 2 mins by gamma counting; assay type: ADME, organism-based; conditions: in vivo
Blood [46] = test: Biodistribution in ddY mouse blood at 1 uCi/100 uL, iv after 2 mins by gamma counting; assay type: ADME, organism-based; conditions: in vivo; procedure, shortened: as §1
Kidney [47] = test: Biodistribution in ddY mouse kidney at 1 uCi/100 uL, iv after 120 mins by gamma counting; assay type: ADME, organism-based; conditions: in vivo, 2 h; procedure, shortened: as §1
Lung [48] = test: Biodistribution in ddY mouse lung at 1 uCi/100 uL, iv after 60 mins by gamma counting; assay type: ADME, organism-based; conditions: in vivo, 1 h
Kidney [49] = test: Biodistribution in ddY mouse kidney at 1 uCi/100 uL, iv after 30 mins by gamma counting; assay type: ADME, organism-based; conditions: in vivo, 0.5 h
Lung [50] = test: Biodistribution in ddY mouse lung at 1 uCi/100 uL, iv after 15 mins by gamma counting; assay type: ADME, organism-based; conditions: in vivo, 0.25 h
Spleen [51] = test: Biodistribution in ddY mouse spleen at 1 uCi/100 uL, iv after 120 mins by gamma counting; assay type: ADME, organism-based; conditions: in vivo, 2 h
Intestine [52] = test: Biodistribution in ddY mouse intestine at 1 uCi/100 uL, iv after 60 mins by gamma counting; assay type: ADME, organism-based; conditions: in vivo, 1 h; procedure, shortened: as §1

SMILES: CN(C)c1ccc(/C=C/C(=O)/C=C/c2ccc([125I])cc2)cc1
- Ratio (Brain [1]): 5.68
- Drug uptake (Brain [2]): 1.59 % ID/g
- Drug uptake (Brain [3]): 1.11 % ID/g
- Drug uptake (Intestine [4]): 7.38 % ID/g
- Drug uptake (Brain [5]): 0.26 % ID/g
- Drug uptake (Blood [6]): 2.29 % ID/g
- Drug uptake (Thyroid gland [7]): 14.93 % ID/g
- Drug uptake (Kidney [8]): 15.86 % ID/g
- logD [9]: 3.66
- Drug uptake (Stomach [10]): 1.75 % ID/organ
- Drug uptake (Heart [11]): 1.62 % ID/g
- Drug uptake (Brain [12]): 0.28 % ID/g
- Drug uptake (Brain [13]): 0.63 % ID/g
- Drug uptake (Heart [14]): 6.42 % ID/g
- Drug uptake (Heart [15]): 2.69 % ID/g
- Drug uptake (Kidney [16]): 7 % ID/g
- Drug uptake (Intestine [17]): 17.65 % ID/g
- Drug uptake (Kidney [18]): 22.23 % ID/g
- Drug uptake (Intestine [19]): 1.38 % ID/g
- Drug uptake (Heart [20]): 1.03 % ID/g
- Drug uptake (Liver [21]): 16.47 % ID/g
- Drug uptake (Liver [22]): 24.64 % ID/g
- Drug uptake (Thyroid gland [23]): 32.22 % ID/g
- Drug uptake (Heart [24]): 1.19 % ID/g
- Drug uptake (Liver [25]): 32.8 % ID/g
- Drug uptake (Spleen [26]): 6.28 % ID/g
- Drug uptake (Blood [27]): 6.58 % ID/g
- Drug uptake (Spleen [28]): 9.94 % ID/g
- Drug uptake (Spleen [29]): 11.59 % ID/g
- Drug uptake (Thyroid gland [30]): 23.53 % ID/g
- Drug uptake (Lung [31]): 24.45 % ID/g
- Drug uptake (Stomach [32]): 1.16 % ID/organ
- Drug uptake (Stomach [33]): 1.85 % ID/organ
- Drug uptake (Lung [34]): 6.91 % ID/g
- Drug uptake (Blood [35]): 3.98 % ID/g
- Drug uptake (Intestine [36]): 11.62 % ID/g
- Drug uptake (Liver [37]): 11.54 % ID/g
- Drug uptake (Liver [38]): 44.64 % ID/g
- Drug uptake (Stomach [39]): 0.77 % ID/organ
- Drug uptake (Thyroid gland [40]): 26.77 % ID/g
- Drug uptake (Lung [41]): 3.35 % ID/g
- Drug uptake (Spleen [42]): 12.26 % ID/g
- Drug uptake (Blood [43]): 2.16 % ID/g
- Drug uptake (Stomach [44]): 0.61 % ID/organ
- Drug uptake (Thyroid gland [45]): 11.56 % ID/g
- Drug uptake (Blood [46]): 11.62 % ID/g
- Drug uptake (Kidney [47]): 8.55 % ID/g
- Drug uptake (Lung [48]): 3.64 % ID/g
- Drug uptake (Kidney [49]): 15.63 % ID/g
- Drug uptake (Lung [50]): 12.97 % ID/g
- Drug uptake (Spleen [51]): 7.34 % ID/g
- Drug uptake (Intestine [52]): 7.68 % ID/g
